# Screening results deposited in PubChem BioAssay by several laboratories.
# DTT redox prof – compounds producing H2O2 with reducing agent – biochemical, NIH compound library profiling, artefact control for MLSCN library redox annotation, primary screen; 200,000 tested, 0.03% active; activation, % at 10 µM; DTT-dependent redox cycling H2O2, phenol red/HRP absorbance; 100% = 100 µM peroxide control, 0% = buffer;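 active = activation of at least 50% relative to the plate's high and low controls in the primary single-dose screen; inactive = activation below 50%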;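 also: compound incubated with DTT at 0.8 mM final as the reducing agent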
# Lmaj promast – Leishmania major promastigote growth inhibition, primary screen; Leishmania major promastigotes, resazurin fluorescence viability; inhibition, % at 10 µM; 200,000 tested, 9% active; in the data active = inhibition above about 50%;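 also: promastigotes grown with compound for 44 hours at 28 °C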
# Hep lipid drop – inhibitors of hepatocyte lipid droplet formation, primary screen, imaging, high-throughput imaging, BODIPY stain; inhibition, % at 6.5 µM; AML12 mouse hepatocytes, oleate lipid droplets; 240,000 tested, 0.4% active; AID 1656, 2009;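 active = lipid droplet intensity inhibited by at least 50%, with more than 500 cells counted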
#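 material = mouse AML12 hepatocyte cell line, fixed after treatment | also added = 100 µM oleic acid challenge | doses = compound at 6.5 µM only | schedule = overnight exposure | technique = Image-based BODIPY and DAPI two-channel analysis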
# T cruzi inh – inhibitors of intracellular T. cruzi growth, primary screen, luminescence, NIH3T3 host cells; T. cruzi beta-gal in NIH3T3, 90 h; inhibition, % (test concentration not listed); 300,000 tested, 1.4% active; AID 1885, 2009;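 active = mean inhibition across valid replicates above about 55%, limit read from the data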;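 also: signal also drops with host cell toxicity which is not excluded here; 0% = plate median of DMSO wells and 100% = zero luminescence signal; higher percent means less beta-gal luminescence so fewer parasites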
#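 Test system: β-gal T. cruzi (Tulahuen C4) inside NIH/3T3 cells / Quantity: 5,000 cells/well / Measured by: luminescence from GalScreen with 0.05% NP40, read after 60 min / Medium: DMEM plus 2% FBS / Measure: parasite load inhibition, % / Reagent: Tulahuen C4 trypomastigotes, 5000/well / Schedule: co-culture of at least 90 h after 3 h attachment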
# MPTP block – mitochondrial permeability transition pore inhibitors, primary screen, biochemical, isolated mouse mitochondria, absorbance. 360,000 tested, 1.4% active. inhibition, % at 10 µM. Ca2+ swelling absorbance, 30 min;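 active = inhibition of 50% or more, scaled per plate between neutral and stimulator controls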;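 also: 0% = DMSO wells given calcium and 100% = 1 mM EGTA wells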
# Rh123 counter – fluorescence retest of MPTP screen hits in isolated mitochondria, single concentration. shares compounds with MPTP block. membrane potential, Rhodamine 123 fluorescence. inhibition, % at 10 µM. 5,000 tested, 78% active; in the data active = inhibition above about 22%;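 also: 0% = DMSO vehicle and 100% = positive control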
# MPTP swell DR – mitochondrial permeability transition pore inhibitors, dose response, biochemical, absorbance, uHTS hits; shares compounds with MPTP block; isolated mitochondria swelling; IC50, µM; 780 tested, 58% active; in the data active = IC50 below about 20 µM
# MPTP cs DR – fluorescent counter-screen in isolated mitochondria, dose response, counter-screen for MPTP inhibitor project, biochemical, fluorescence, uHTS hits; IC50, µM; 780 tested, 49% active; isolated mitochondria counterscreen, fluorescence read-out; shares compounds with MPTP block; in the data active = IC50 below about 80 µM
# * marks the source's active call; other numbers are inactive results; . = no result given. This excerpt belongs to a sample that is enriched for hits.
SMILES,DTT redox prof,Lmaj promast,Hep lipid drop,T cruzi inh,MPTP block,Rh123 counter,others
c1ccc(COc2ccc(OCCCNC3CCCC3)cc2)cc1,-2,100*,-3,51,90*,-11,MPTP swell DR=3.1*;MPTP cs DR=43*
CCc1ccccc1NC(=O)c1ccc(CN2CCC(Cc3ccccc3)CC2)cc1,-3,80*,.,43,57*,-14,
Cc1ccc(C(=O)NCc2ccco2)cc1,.,.,5,1,0,.,
O=C(Nc1ccccc1NS(=O)(=O)c1ccc(F)cc1)C1CCC1,-2,7,11,-13,-1,.,
Cc1[nH]c2ccccc2c1/C=N/NC(=S)NC(C)C,-1,31,.,4,3,.,
CCOc1ccc(NC(=S)Nc2ccc(OC)cc2)cc1,1,4,-2,2,3,.,
CCCCCCCCCCCCC/C=C/[C@@H](O)[C@@H](N)CO,.,.,.,45,98*,-8,
O=C(NNC(=O)c1ccccc1OCc1ccc(F)cc1)c1ccccc1O,.,.,-17,33,0,.,
OC(c1ccc(F)cc1)c1nc(-c2ccncc2)cs1 (stereo not drawn),.,.,.,.,65*,57*,
COc1ccc(-c2nc(CN3CCCC(C(=O)NC4CCCC4)C3)c(C)o2)cc1 (stereo not drawn),1,4,.,39,0,.,
CCOc1ccc(C2C(C#N)=C(N)SC(N)=C2C#N)cc1OCC,.,.,1,8,6,.,
O=C(NCc1cccnc1)c1cc(C2CCCCN2C(=O)OCCF)on1 (stereo not drawn),.,.,.,.,0,.,
COc1cccc(NC(=O)Nc2ccc3nsnc3c2)c1,2,99*,2,6,93*,87*,
CCc1ccc(OCC(=O)Nc2ccncc2)cc1,.,.,9,-8,63*,58*,
CC1=NN(c2ccc(C(=O)O)cc2)C(=O)/C1=C/c1ccc(-c2ccccc2F)o1,.,.,3,0,4,.,
CCOC(=O)Cn1cc(/C=C/[N+](=O)[O-])c2ccccc21,0,36,4,-7,2,.,
COC(=O)N/N=C/c1ccccc1OCc1ccccc1,0,12,13,4,-1,.,
CCCC1C(c2ccco2)NC(c2ccco2)CC1(C)O (stereo not drawn),0,15,.,8,78*,4,MPTP swell DR=>100;MPTP cs DR=>80
O=C(NCc1cccnc1)c1ccc(-c2ccc(F)c(F)c2)c2ccoc12,.,.,.,.,92*,84*,
CCC(CC)C(=O)OCC(=O)Nc1cccc([N+](=O)[O-])c1,0,-4,2,-4,4,.,
CCc1ccc(NC(=O)C2(c3ccccc3)CC2(Cl)Cl)cc1 (stereo not drawn),-5,96*,.,19,53*,72*,
NNC(=O)c1cccn(Cc2cccc(C(F)(F)F)c2)c1=O,.,.,12,-11,0,.,
c1ccc(Nc2nc(NCc3ccco3)c3ccccc3n2)cc1,.,.,-17,17,76*,91*,
O=[N+]([O-])c1ccc(/C=N/NC(=S)Nc2ccc(Cl)cc2Cl)s1,.,.,0,56*,52*,61*,
O=C(O)c1cccc(-n2c(-c3cnccn3)n[nH]c2=S)c1,0,-7,3,-31,0,.,
SMILES,DTT redox prof,Lmaj promast,Hep lipid drop,T cruzi inh,MPTP block,Rh123 counter,others
O=C(C1CC(=O)N(c2ccccc2)C1)N1CCN(c2ccccc2)CC1 (stereo not drawn),.,.,-5,4,1,.,
Cc1ccc2sc(N(CCCN(C)C)C(=O)c3ccc(S(=O)(=O)N(C)C4CCCCC4)cc3)nc2c1C,.,.,.,59*,88*,-18,
COc1ccc(C2c3c(-c4ccccc4O)n[nH]c3C(=O)N2Cc2ccco2)cc1 (stereo not drawn),.,.,-5,-2,17,.,
Cc1ccc(CNC(=O)C2CCC(=O)N(Cc3ccccc3F)C2)s1 (stereo not drawn),.,.,-1,9,1,.,
O=[N+]([O-])c1ccc(N=Nc2ccc(O)cc2O)cc1,4,9,.,45,84*,80*,
COc1cc(CN2CCN(c3cc(C)ccc3C)CC2)cc([N+](=O)[O-])c1O,-7,7,.,9,.,.,
O=c1[nH]c(N/N=C/c2ccc(O)cc2)nc2ccccc12,-1,15,-6,-12,3,.,
